# Hits are enriched below; roughly 5.6% of the tested compounds scored in any of these assays.
# XBP1 UPR activ – activators of adaptive arm of unfolded protein response (XBP1); CHO-XBP1 luciferase reporter, IRE1-XBP1 UPR activation, luminescence; percent of tunicamycin response, DMSO as zero; activation, % at 20 µM; 330,000 tested, 0.33% active;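 active means versus positive control, 20 µM dose yields 30% or more activation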;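 further: 100% = tunicamycin at 10 µg/mL and 0% = DMSO only wells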
#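 Material – CHO cell line with stable XBP1 luciferase reporter · Buffer or medium – F12 plus 10% FBS · Compound – single point, 20 µM final compound, 1% DMSO · Schedule – 16-18 h cell attachment at 37 °C, then 6 h compound exposure · Signal – Steady-Glo luminescence read · Benchmarks – high control tunicamycin 10 µg/mL final, low control DMSO vehicle only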
# CHOP inhibitor – CHOP inhibition in unfolded protein response; CHO-K1 CHOP-promoter luciferase, tunicamycin-induced, 15-18 h; inhibition, % at 10 µM; 220,000 tested, 3.8% active; AID 2732;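 active means compounds that reduced the stress-induced luciferase reporter signal by more than about 70% of percent inhibition, limit read from the data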;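 further: 0% = tunicamycin plus vehicle and 100% = wells without tunicamycin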
# aDG glyco up – alpha-DG glycosylation activation; activation, % at 10 µM; AID 624168; 360,000 tested, 0.22% active; Pro5-aDG cells, alpha-DG glycosylation AlphaScreen (IIH6); 0% Pro5, 100% B10-LARGE cell signal;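 active means activation of at least 8% versus controls, or a plate z-score of at least 8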;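 further: Pro5 are CHO cells carrying HIG-tagged alpha-DG that lacks glycosylation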
# CHOP UPR activ – apoptotic UPR (CHOP) activation; CHO-CHOP luciferase reporter, luminescence; percent of tunicamycin response over DMSO baseline; activation, % at 10 µM; 330,000 tested, 0.34% active;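 active means at 10 µM dose, activation of 40% or more, normalized to positive control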;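 further: 100% = tunicamycin at 10 µg/mL and 0% = DMSO alone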
#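 System: CHO CHOP reporter cells. Amount: 500 cells per well. Buffer or medium: F12 medium, 10% FBS. Compound dosing: one dose, 10 µM in 0.5% DMSO. Incubation: 6 h compound exposure at 37 °C after overnight seeding. Technique: Steady-Glo luciferase luminescence. Benchmarks: tunicamycin and DMSO controls.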
# MPTP block – blocks calcium-induced mitochondrial swelling | inhibition, % at 10 µM | 360,000 tested, 1.4% active | isolated mouse mitochondria, Ca2+ swelling absorbance, 30 min | AID 602449;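 active means inhibition of 50% or more, scaled per plate between neutral and stimulator controls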;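 further: 0% = DMSO wells given calcium and 100% = 1 mM EGTA wells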
# GRIN3A LBD mod – NR3A (human) ligand-binding domain modulation; NR3A LBD differential scanning fluorimetry, Tm shift; 0% = protein alone, 100% = glycine-bound protein; 340,000 tested, 2.5% active; Tm shift relative to glycine control, % at 25 µM;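 active means melting temperature shift of at least 10% of the positive control shift, at one fixed dose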
# MPTP counter – membrane potential counter-screen of mitochondrial pore inhibitors; isolated mitochondria, Rhodamine 123 fluorescence; AID 624504; 5,000 tested, 78% active; inhibition, % at 10 µM; shares compounds with MPTP block; in the data active means inhibition above about 22%;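 further: 0% = DMSO vehicle and 100% = positive control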
# MPTP abs DR – dose response confirmation of mitochondrial permeability transition pore inhibitors. shares compounds with MPTP block. isolated mitochondria swelling, absorbance. IC50, µM. 780 tested, 58% active. AID 651561; in the data active means IC50 below about 20 µM
# MPTP cs DR – counter-screen for mitochondrial permeability transition pore inhibitors, dose response | shares compounds with MPTP block | isolated mitochondria counterscreen, fluorescence read-out | IC50, µM | 780 tested, 49% active; in the data active means IC50 below about 80 µM
# * = called active by the depositor; i = inactive; nt = no result shown.
SMILES,XBP1 UPR activ,CHOP inhibitor,aDG glyco up,CHOP UPR activ,MPTP block,GRIN3A LBD mod,MPTP counter,others
O=C(Nc1ccc(Cl)c(Cl)c1)c1cccc(S(=O)(=O)NCc2cccnc2)c1,-3,34,3,-2,104*,11*,84*,
COc1ccc(NC(=O)COC(=O)c2cc([N+](=O)[O-])ccc2N2CCOCC2)cc1,0,nt,0,0,2,0,nt,
NCCCCc1ccc2ccc3cccc4ccc1c2c34,2,nt,0,0,89*,-2,-15,MPTP abs DR=6.2*;MPTP cs DR=53*
O=C(O)c1ccc(C2Nc3ccccc3C(=O)N2Cc2ccccc2)cc1 (stereo unspecified),-2,nt,0,0,0,0,nt,
CC1(C(=O)Nc2ccc3c(c2)OCO3)CCN1C(=O)Cc1ccc(-c2ccccc2)cc1 (stereo unspecified),nt,nt,5,nt,74*,nt,96*,
CC(=O)N(C)c1nc(N)n(-c2ccccc2)n1,0,-13,0,-2,107*,1,-3,MPTP abs DR=>100;MPTP cs DR=>80
O=C(Nc1cccc(Cl)c1)ON=C1c2ccccc2-c2ccccc21,4,9,0,2,86*,5,87*,
CC(C)Cc1nnc(NC(=O)C2CCCN(C(=O)c3ccc(Cl)cc3)C2)s1 (stereo unspecified),nt,nt,0,nt,0,nt,nt,
Oc1[nH]c2ccccc2c1N=Nc1nc2ccccc2s1,2,-29,0,1,5,2,nt,
O=[N+]([O-])c1ccc(N=Nc2ccc(O)cc2O)cc1,2,42,-1,6,84*,0,80*,
Cc1ccc(NC(=O)C2CCN(S(=O)(=O)c3cc([N+](=O)[O-])ccc3Cl)CC2)nc1,-3,nt,2,7,81*,-1,80*,
O=C(CCN1C(=O)/C(=C/c2ccccc2)SC1=S)NNC(=O)c1cccnc1,5,47,0,3,88*,4,74*,
Cc1nonc1NC(=O)CSc1nc(CCC2CCCC2)nc2ccccc12,-1,30,0,0,66*,0,82*,
O=C(Nc1cccc(Cl)c1)Nc1cccc(Cl)c1,5,16,2,16,102*,33*,88*,
Cc1nn(C)c(C)c1NC(=O)Nc1ccc(Cl)c(Cl)c1,-2,8,0,2,102*,-2,88*,
Cc1ccc(C(=O)NNC(=S)NC(=O)c2ccc(Cl)cc2)cc1,12,94*,0,1,91*,-20,9,
CSCC[C@H](NC(=O)Nc1ccc(S(N)(=O)=O)cc1)C(=O)O,0,22,0,-2,2,1,nt,
CCn1nc(C)c(CN2CCC(Oc3ccc(C(=O)N4CCCC4)cc3)CC2)c1C,1,nt,0,0,-2,-1,nt,
CCOC(=O)C1(CCc2ccccc2)CCN(Cc2c(O)cccc2OC)CC1,-5,73*,0,-3,62*,-3,88*,
CCOc1cc(C)c(S(=O)(=O)Nc2ccc3cn[nH]c3c2)cc1C,-1,47,4,3,72*,-9,76*,
CC1=NN(c2ccc(C)cc2)C(=O)/C1=C/c1ccc(-c2cc([N+](=O)[O-])ccc2O)o1,0,nt,0,2,102*,0,46*,
O=C1c2ccccc2C(=O)N1Cc1nc2ccccc2c(=O)n1Cc1ccco1,0,nt,nt,4,nt,0,nt,
O=[N+]([O-])c1ccc(-c2cnc(SC(c3ccccc3)c3ccccc3)[nH]2)cc1,6,73*,2,2,90*,26*,76*,
CN1CCC(=C2c3ccccc3Sc3ccccc32)CC1,nt,nt,0,nt,92*,0,-9,MPTP abs DR=7.3*;MPTP cs DR=>80
CCCC(O)(c1ccccc1)C(CN1CCOCC1)c1ccccc1 (stereo unspecified),-6,nt,0,0,-1,1,nt,
SMILES,XBP1 UPR activ,CHOP inhibitor,aDG glyco up,CHOP UPR activ,MPTP block,GRIN3A LBD mod,MPTP counter,others
Cc1nn(-c2ccccc2)c2ncc(C(=O)c3cc(Cl)ccc3O)cc12,-1,44,0,1,62*,4,83*,
CC(=O)Nc1ccc(NC(=S)NC(=O)/C=C/c2ccc(Cl)cc2)cc1,-3,-10,0,-2,-1,-5,nt,
O=C(Nc1ccc(Cc2ccncc2)cc1)c1ccc(Cl)c([N+](=O)[O-])c1,-3,20,2,-10,54*,-7,75*,
CCN(CC)S(=O)(=O)c1cccc(C(=O)N[C@H](C(=O)Nc2nc3ccc(F)cc3s2)C(C)C)c1,-1,27,0,8,55*,-3,72*,
CCC1Sc2ccc(S(=O)(=O)Nc3ccc(OC)c(OC)c3)cc2NC1=O (stereo unspecified),-5,nt,1,-1,95*,1,87*,
COCCCn1c(=O)c2ccccc2n(CC(=O)NC2CCCCC2)c1=O,-1,nt,0,2,-1,-2,nt,
CC[C@@H]1[C@H]2CCCC(=O)N3CC[C@@H](C[C@H]1O)[C@@H]23,-4,nt,0,-1,-3,-1,nt,
COCC(=O)N1C[C@H](C)[C@H](OC)CN(C)C(=O)c2cc(NC(=O)Nc3cccc(F)c3)ccc2OC[C@@H]1C,nt,nt,0,nt,2,nt,nt,
O=C(NCc1cccc(C(F)(F)F)c1)c1cccc(S(=O)(=O)NCc2ccccc2)c1,-1,52,0,-1,60*,-1,71*,
COc1cc(-c2nc3cnccn3c2Nc2ccc3c(c2)OCCO3)ccc1O,1,-14,0,-1,-1,1,nt,
Cc1ccc2nc(Nc3ccc(C)c(C)c3)c3nncn3c2c1,4,nt,0,6,1,-5,nt,
CC(C)OCCCNC(=O)c1cccc2c1C(=O)c1ccc(Cl)cc1S2(=O)=O,-1,nt,0,1,1,1,nt,
